In ChEMBL document CHEMBL1125735, “trans-hexahydroindolo[4,3-ab]phenanthridines ("benzergolines"), the first structural class of potent and selective dopamine D1 receptor agonists lacking a catechol group” (1991) one finds Relative activity, Control and pD2 data, which are given here for ten compounds.

The species entered for one test is Bos taurus. In words: Percent of maximal effect of 125 uM Dopamine in the adenylate cyclase assay. It is filed as functional. In a few lines:
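Dopamine-sensitive adenylate cyclase assay run on bovine retina tissue.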

The target of test [1] is D(2) dopamine receptor (Rattus norvegicus) (UniProt P61169). Description: Percent of maximal inhibition by change of S2/S1 versus control at 1 uM for the cetylcholine (ACh) release as a model for Dopamine D2 receptor activation. It is filed as functional. The arrangement: scale not given: the % may be the effect or the level left. In a few lines: (§1)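 Electrically evoked acetylcholine release measured in rat striatal slices.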
Chain of D(2) dopamine receptor (Rattus norvegicus) (P61169 whole entry): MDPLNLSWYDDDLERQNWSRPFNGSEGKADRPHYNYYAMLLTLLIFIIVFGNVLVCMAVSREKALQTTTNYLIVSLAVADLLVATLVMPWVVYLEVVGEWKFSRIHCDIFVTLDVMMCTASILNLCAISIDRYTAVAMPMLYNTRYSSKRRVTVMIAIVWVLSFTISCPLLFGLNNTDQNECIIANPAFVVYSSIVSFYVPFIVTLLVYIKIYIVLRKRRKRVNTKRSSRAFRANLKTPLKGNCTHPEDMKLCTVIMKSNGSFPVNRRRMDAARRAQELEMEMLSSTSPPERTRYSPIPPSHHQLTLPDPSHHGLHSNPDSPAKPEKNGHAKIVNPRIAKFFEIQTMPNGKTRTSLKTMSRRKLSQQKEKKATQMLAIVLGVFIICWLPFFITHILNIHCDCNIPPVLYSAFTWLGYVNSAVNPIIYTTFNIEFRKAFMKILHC

Test [2] shares this target. Description: Percent of maximal inhibition by change of S2/S1 versus control at 1 uM for the acetylcholine (ACh) release as a model for Dopamine D2 receptor activation. The arrangement: scale not given: the % may be the effect or the level left. Type of test: functional. In a few lines: as §1
In test [3] the test system is Dopamine D1 receptor (Bos taurus). In words: Compound was evaluated for its potency to Dopamine D1 stimulating effect in the adenylate cyclase assay.
Test [4] addresses D(2) dopamine receptor (Rattus norvegicus) (UniProt P61169). In words: Compound was evaluated for its potency to inhibit electrically evoked acetylcholine (ACh) release as a model for Dopamine D2 receptor activation. It is filed as functional. The procedure, abridged: as §1
The target is the same in test [5]. The settings on record: 1 uM.

Turning to `CN1Cc2ccccc2[C@H]2c3cccc4c3C(CN4)C[C@H]21` (stereo not given in full), in the test filed under Bos taurus, the Relative activity is 0%. Besides, the Control in test [1] turned out to be 0%.

For `CN1Cc2ccccc2[C@H]2c3cccc4[nH]cc(c34)C[C@H]21`, the Relative activity in the test listed under Bos taurus came out at 57%. Also, the Control in test [2] was 0%. In test [3], the pD2 amounted to 6.1.

The compound `Oc1cc2c(cc1O)C(c1ccccc1)CNCC2` (stereo not given) [SKF-38393] came in with a Relative activity in the test filed under Bos taurus of 58%. For the same compound, the Control in test [1] was determined as 0%. Also, the pD2 in test [3] is reported as 6.6.

The compound `CCN1Cc2ccccc2[C@H]2c3cccc4[nH]cc(c34)C[C@H]21` had a Relative activity in the test filed under Bos taurus of 72%. In test [2], this compound yielded a Control of 0%. For the same compound, in test [3], the pD2 is on record as 6.

In the test filed under Bos taurus, `CCCN1Cc2ccccc2[C@H]2c3cccc4[nH]cc(c34)C[C@H]21` gave a Relative activity of 55%. The compound further returned a Control in test [2] of 0%. In test [3], this compound returned a pD2 of 5.7.

As to `CN1CCC[C@H]2c3cccc4[nH]cc(c34)C[C@H]21`, in the test listed under Bos taurus, the Relative activity is given as 24%. The same compound gave a Control in test [1] of 30%. Further, the pD2 in test [4] turned out to be 7.5; in test [3], 5.2.

For the compound `CN1CCc2cccc3c2[C@H]1Cc1ccc(O)c(O)c1-3` [APOMORPHINE], the Relative activity in the test filed under Bos taurus amounted to 38%. Besides, the pD2 in test [4] is 7.5; in test [3] it was 6.2. Moreover, in test [5], the Control came to 85%.

Take `c1ccc2c(c1)CN[C@@H]1Cc3c[nH]c4cccc(c34)[C@H]21`: the Relative activity in the test filed under Bos taurus worked out at 82%. The compound also yielded a Control in test [2] of 0%. Besides, in test [3], the pD2 was found to be 6.3.

As for `Oc1ccc([C@@H]2CNCc3ccccc32)cc1O`, in the test listed under Bos taurus, the Relative activity is 86%. In test [1], the Control was 0%. This compound came in with a pD2 in test [3] of 6.

With `CCCCN1Cc2ccccc2[C@H]2c3cccc4[nH]cc(c34)C[C@H]21`, in the test listed under Bos taurus, the Relative activity is recorded as 0%. Also, in test [1], the Control was 0%.
